Results: ChEMBL document CHEMBL1926565, “Synthesis, antiproliferative activities and telomerase inhibition evaluation of novel asymmetrical 1,2-disubstituted amidoanthraquinone derivatives” (Eur J Med Chem, 2012)
Active and inactive are the calls of the source. No cut-off for these calls is given here.

Key:
[1] = Growth of human H1299 cells at 1 uM after 48 hrs by MTT assay; details: NCI-H1299, 48 h
[2] = molecular target: Telomerase reverse transcriptase (Homo sapiens) (UniProt O14746); experiment: Inhibition of telomerase activity in human H1299 cell free extract at 10 uM by modified TRAP assay
Telomerase reverse transcriptase (Homo sapiens), sequence (O14746 whole entry): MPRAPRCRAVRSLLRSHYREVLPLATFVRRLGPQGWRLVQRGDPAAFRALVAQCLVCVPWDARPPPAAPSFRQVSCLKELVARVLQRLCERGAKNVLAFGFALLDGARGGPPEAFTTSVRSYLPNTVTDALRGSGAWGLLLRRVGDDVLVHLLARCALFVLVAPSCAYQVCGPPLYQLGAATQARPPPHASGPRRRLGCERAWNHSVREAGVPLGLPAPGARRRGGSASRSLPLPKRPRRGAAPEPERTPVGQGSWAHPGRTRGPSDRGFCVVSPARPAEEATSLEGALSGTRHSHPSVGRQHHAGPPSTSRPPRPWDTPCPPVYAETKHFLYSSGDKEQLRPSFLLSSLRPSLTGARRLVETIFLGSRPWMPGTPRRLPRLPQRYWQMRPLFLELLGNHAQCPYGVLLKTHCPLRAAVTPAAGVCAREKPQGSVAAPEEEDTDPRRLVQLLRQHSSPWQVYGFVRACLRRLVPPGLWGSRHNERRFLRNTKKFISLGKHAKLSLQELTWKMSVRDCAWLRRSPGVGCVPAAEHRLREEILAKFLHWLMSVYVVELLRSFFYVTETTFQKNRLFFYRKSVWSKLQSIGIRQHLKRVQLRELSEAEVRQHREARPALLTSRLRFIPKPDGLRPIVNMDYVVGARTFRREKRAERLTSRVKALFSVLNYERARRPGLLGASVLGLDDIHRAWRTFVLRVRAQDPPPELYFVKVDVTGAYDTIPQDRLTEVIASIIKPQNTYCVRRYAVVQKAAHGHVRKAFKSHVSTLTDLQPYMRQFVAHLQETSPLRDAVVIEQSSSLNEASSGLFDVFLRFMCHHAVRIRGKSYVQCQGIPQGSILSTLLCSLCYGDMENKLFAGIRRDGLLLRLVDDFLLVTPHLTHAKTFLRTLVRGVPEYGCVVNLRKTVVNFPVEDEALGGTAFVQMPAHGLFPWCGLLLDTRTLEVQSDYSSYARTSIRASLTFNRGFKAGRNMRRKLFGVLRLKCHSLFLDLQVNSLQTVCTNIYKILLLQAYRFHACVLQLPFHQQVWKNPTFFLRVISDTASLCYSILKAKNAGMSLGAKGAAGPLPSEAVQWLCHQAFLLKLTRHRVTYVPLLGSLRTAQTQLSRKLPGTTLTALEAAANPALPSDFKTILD
Outline: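 TRAP assay using total cell lysate from H1299 lung cancer cells as the telomerase source, with protein measured against BSA standards. Compounds tested at 10 µM. Controls were lysate without inhibitor (positive) and RNase A-treated extract without inhibitor (negative).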

PC-3 = experiment: Cytotoxicity against human PC3 cells after 48 hrs by SRB assay; type: functional, cell-based; details: PC-3, 48 h
Outline: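 PC-3 cells grown in RPMI1640 with 10% FBS at 37 °C, 5% CO₂. Seeded in medium with 5% FBS; after 24 h, one plate fixed with 10% TCA as T₀. Compound or 0.1% DMSO vehicle added for 48 h, then TCA fixation and 0.4% SRB in 1% acetic acid. Dye solubilized in 10 mM Trizma base, absorbance read at 515 nm. IC50 is the concentration giving 50% reduction of the protein gain in controls.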

[3] = Growth of human H1299 cells at 10 uM after 48 hrs by MTT assay; details: NCI-H1299, 48 h
[4] = Growth of human H1299 cells at 100 uM 48 hrs by MTT assay; details: NCI-H1299, 48 h
[5] = molecular target: Telomerase reverse transcriptase (Homo sapiens) (UniProt O14746); experiment: Residual activity of human TERT in H1299 cells at 10 uM after 24 hrs by SEAP reporter gene assay
[6] = molecular target: Telomerase reverse transcriptase (Homo sapiens) (UniProt O14746); experiment: Residual activity of human TERT in H1299 cells at 100 uM after 24 hrs by SEAP reporter gene assay
[7] = molecular target: Telomerase reverse transcriptase (Homo sapiens) (UniProt O14746); experiment: Residual activity of human TERT in H1299 cells at 1 uM after 24 hrs by SEAP reporter gene assay

SMILES | growth, % of control at 1 µM [1] [%] | inhibition [2] | IC50 (PC-3) [µM] | growth, % of control at 10 µM [3] [%] | growth, % of control at 100 µM [4] [%] | residual activity [5] [%] | residual activity [6] [%] | residual activity [7] [%]
O=C(CCl)Nc1ccc2c(c1NC(=O)c1cccc(Cl)c1)C(=O)c1ccccc1C2=O | 89 | inactive | 3.51 | 5 | 0 | 6 | 3 | 80
O=C(CCl)Nc1ccc2c(c1NC(=O)c1ccc(Cl)cc1)C(=O)c1ccccc1C2=O | 92 | inactive | > 20 | 5 | 4 | 6 | 4 | 98
O=C(CCl)Nc1ccc2c(c1NC(=O)c1cccc(C(F)(F)F)c1)C(=O)c1ccccc1C2=O | 94 | inactive | 5.68 | 5 | 3 | 4 | 0 | 99
O=C(CCl)Nc1ccc2c(c1NC(=O)CSc1ccccc1)C(=O)c1ccccc1C2=O | 88 | inactive | 5.39 | 5 | 0 | 3 | 0 | 80
O=C(CCl)Nc1ccc2c(c1NC(=O)CCl)C(=O)c1ccccc1C2=O | 8 | inactive | 1.19 | 0 | 0 | 13 | 13 | 15
Cc1ccc(C(=O)Nc2c(NC(=O)CN3CCN(c4ccccn4)CC3)ccc3c2C(=O)c2ccccc2C3=O)cc1 | 105 | inactive | > 20 | 100 | 6 | 64 | 9 | 97
Cc1cc(C(=O)Nc2c(NC(=O)CCl)ccc3c2C(=O)c2ccccc2C3=O)c(C)o1 | 96 | inactive | 4.31 | 2 | 0 | 2 | 0 | 81
Cc1ccc(C(=O)Nc2c(NC(=O)CN3CCOCC3)ccc3c2C(=O)c2ccccc2C3=O)cc1 | 81 | inactive | > 20 | 56 | 15 | 54 | 3 | 98
O=C(CCl)Nc1ccc2c(c1NC(=O)COc1ccccc1)C(=O)c1ccccc1C2=O | 101 | inactive | > 20 | 66 | 4 | 72 | 4 | 82
Cc1ccc(C(=O)Nc2c(NC(=O)CN3CCN(c4ncccn4)CC3)ccc3c2C(=O)c2ccccc2C3=O)cc1 | 102 | inactive | > 20 | 91 | 59 | 79 | 19 | 87
O=C(CCl)Nc1ccc2c(c1NC(=O)c1cccs1)C(=O)c1ccccc1C2=O | 0 | inactive | 2.64 | 2 | 0 | 3 | 2 | 5
O=C(CCCl)Nc1ccc2c(c1NC(=O)CCCl)C(=O)c1ccccc1C2=O | 101 | inactive | > 20 | 83 | 5 | 94 | 15 | 96
O=C(CCl)Nc1ccc2c(c1NC(=O)c1ccco1)C(=O)c1ccccc1C2=O | 80 | inactive | 2.44 | 0 | 2 | 2 | 2 | 84
O=C(CCCCl)Nc1ccc2c(c1NC(=O)CCCCl)C(=O)c1ccccc1C2=O | 103 | inactive | 3.94 | 79 | 19 | 92 | 15 | 113
O=C(CCl)Nc1ccc2c(c1NC(=O)CCCCl)C(=O)c1ccccc1C2=O | 100 | inactive | 1.12 | 116 | 62 | 97 | 30 | 108
Cc1ccc(C(=O)Nc2c(NC(=O)CN3CCCCC3)ccc3c2C(=O)c2ccccc2C3=O)cc1 | 86 | inactive | > 20 | 70 | 10 | 70 | 8 | 85
O=C(CCl)Nc1ccc2c(c1NC(=O)c1ccccc1C(F)(F)F)C(=O)c1ccccc1C2=O | 93 | inactive | 3.42 | 3 | 0 | 4 | 2 | 93
O=C(CCl)Nc1ccc2c(c1NC(=O)c1ccc(F)cc1)C(=O)c1ccccc1C2=O | 10 | inactive | 3.14 | 4 | 0 | 2 | 0 | 11
Cc1ccc(C(=O)Nc2c(NC(=O)CN(C)C)ccc3c2C(=O)c2ccccc2C3=O)cc1 | 106 | inactive | 3.92 | 88 | 0 | 78 | 9 | 99
O=C(CCl)Nc1ccc2c(c1NC(=O)c1ccccc1)C(=O)c1ccccc1C2=O | 101 | inactive | 0.95 | 83 | 5 | 94 | 15 | 96
